Source: ChEMBL document CHEMBL1141180, “Synthesis and antiviral activity of helioxanthin analogues” (J Med Chem, 2005)

How the values were obtained:
Human gammaherpesvirus 4 = assay: Effective concentration to inhibit 50% of epstein Barr virus replication in a cell culture model; type: functional, organism-based
MT2 = assay: Cytotoxicity against MT-2 cell lines of human; type: functional; details: read-out: ID50 (the source's name)
[1] = Effective concentration to inhibit 50% of human immunodeficiency virus replication in a cell culture model; type: functional
Hepatitis C virus = assay: Effective concentration to inhibit 50% of hepatitis C virus replication in a cell culture model; type: functional, organism-based, Hepacivirus hominis
Summary of the method: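 HCV replicon Huh-Luc/neo cells grown to confluence, then treated with varying drug concentrations in DMEM with 10% dFBS for 3 days. Medium was removed and cells lysed in passive lysis buffer, shaken 15 min at room temperature. Lysate was mixed with luciferase substrate and luminescence read immediately as the measure of replicon activity.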

CCRF-CEM = assay: Cytotoxicity against CEM cell lines of human; type: functional; details: read-out: ID50 (the source's name)
Human alphaherpesvirus 2 = assay: Effective concentration to inhibit 50% of herpes simplex virus type 2 replication in a cell culture model; type: functional, organism-based
Hepatitis B virus = assay: Effective concentration to inhibit 50% of hepatitis B virus replication in a cell culture model; type: functional, organism-based
Human alphaherpesvirus 1 = assay: Effective concentration to inhibit 50% of herpes simplex virus type 1 replication in a cell culture model; type: functional, organism-based

Structure (SMILES)	EC50 (Human gammaherpesvirus 4)	IC50 (MT2)	EC50 [1]	EC50 (Hepatitis C virus)	IC50 (CCRF-CEM)	EC50 (Human alphaherpesvirus 2)	EC50 (Hepatitis B virus)	EC50 (Human alphaherpesvirus 1)
O=C1OC(O)c2c1c(-c1ccc3c(c1)OCO3)c1c3c(ccc1c2O)OCO3 (stereo not given)	> 10 µM	15 µM	> 15 µM	> 10 µM	39 µM	> 28 µM	> 20 µM	> 23 µM
CC(=O)NN1Cc2c(cc3ccc4c(c3c2-c2ccc3c(c2)OCO3)OCO4)C1=O	13 µM	7 µM	> 7 µM	> 10 µM	40 µM	10 µM	> 20 µM	5 µM
O=C1c2cc3ccc4c(c3c(-c3ccc5c(c3)OCO5)c2CN1CCCOCc1ccccc1)OCO4	> 20 µM	28 µM	> 28 µM	10 µM	67 µM	> 20 µM	> 20 µM	13 µM
COc1ccc(-c2c3c(cc4ccc5c(c24)OCO5)C(=O)NC3=O)cc1OC	–	–	–	–	–	–	0.8 µM	–
CN1Cc2c(cc3ccc4c(c3c2-c2ccc3c(c2)OCO3)OCO4)C1=O	> 20 µM	8 µM	> 8 µM	> 3 µM	6 µM	1 µM	> 20 µM	0.67 µM
O=C1NCc2c1cc1ccc3c(c1c2-c1ccc2c(c1)OCO2)OCO3	11 µM	4 µM	> 4 µM	1 µM	4.5 µM	0.16 µM	0.08 µM	0.29 µM
CNC(=O)c1cc2ccc3c(c2c(-c2ccc4c(c2)OCO4)c1C(=O)O)OCO3	> 20 µM	26 µM	> 26 µM	> 10 µM	29 µM	> 25 µM	> 10 µM	12 µM
COC(=O)c1c(C(=O)O)cc2ccc3c(c2c1-c1ccc2c(c1)OCO2)OCO3	> 20 µM	90 µM	> 90 µM	> 10 µM	74 µM	> 50 µM	> 20 µM	> 50 µM
O=c1[nH][nH]c(=O)c2c(-c3ccc4c(c3)OCO4)c3c4c(cc(Cl)c3cc12)OCO4	> 20 µM	54 µM	> 54 µM	10 µM	38 µM	> 40 µM	> 20 µM	> 7 µM
O=c1[nH][nH]c(=O)c2c(-c3ccc4c(c3)OCO4)c3c4c(ccc3cc12)OCO4	> 25 µM	16 µM	2.7 µM	> 10 µM	50 µM	1.4 µM	0.03 µM	1.4 µM
O=c1[nH][nH]c(=O)c2c(-c3ccc4c(c3)OCO4)c3c4c(cc(I)c3cc12)OCO4	> 20 µM	35 µM	> 2 µM	10 µM	40 µM	> 40 µM	> 10 µM	> 40 µM
COC1=NC(=O)c2c1cc1ccc3c(c1c2-c1ccc2c(c1)OCO2)OCO3	> 20 µM	> 100 µM	> 100 µM	> 10 µM	> 100 µM	> 50 µM	> 5 µM	> 50 µM
Cc1c(C(=O)OCCCO)cc2ccc3c(c2c1-c1ccc2c(c1)OCO2)OCO3	> 15 µM	10 µM	> 10 µM	> 10 µM	46 µM	> 25 µM	> 10 µM	> 25 µM
Nc1ccn([C@H]2CC[C@@H](CO)O2)c(=O)n1 [ZALCITABINE]	–	70 µM	0.8 µM	–	5 µM	–	–	–
